SMILES strings stand for the structures.

GI50, IC50 and SI data for 7 compounds are collected here from ChEMBL document CHEMBL1135702, “Antitumor polycyclic acridines. 8.(1) Synthesis and telomerase-inhibitory activity of methylated pentacyclic acridinium salts” (J Med Chem, 2002).

A short description of experiment [1]: Growth inhibition in the NCI 60 cell panel. As to conditions: Homo sapiens. The class given is functional.
For experiment [2], the target named is Telomerase reverse transcriptase (Homo sapiens, UniProt O14746). As to the kind of experiment: Inhibition of telomerase activity using TRAP assay. The gist of the method:
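Telomerase came from lysates of exponentially growing A2780 cells (CHAPS buffer, 30 min on ice, 0.1 mM AEBSF), using 40 ng protein. TS primer was extended in TRAP buffer (pH 8.3, 68 mM KCl) with 50 μM dNTPs and [α-³²P]dCTP, compound at various final concentrations, for 20 min at 25 °C. After 85 °C inactivation, the CX primer was added with Taq for 31 PCR cycles. Products were read by phosphoimaging or scintillation counting.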

Experiment [3] can be described thus: Selectivity index (GI50/Telomerase IC50).

Sequence of Telomerase reverse transcriptase (O14746 whole entry): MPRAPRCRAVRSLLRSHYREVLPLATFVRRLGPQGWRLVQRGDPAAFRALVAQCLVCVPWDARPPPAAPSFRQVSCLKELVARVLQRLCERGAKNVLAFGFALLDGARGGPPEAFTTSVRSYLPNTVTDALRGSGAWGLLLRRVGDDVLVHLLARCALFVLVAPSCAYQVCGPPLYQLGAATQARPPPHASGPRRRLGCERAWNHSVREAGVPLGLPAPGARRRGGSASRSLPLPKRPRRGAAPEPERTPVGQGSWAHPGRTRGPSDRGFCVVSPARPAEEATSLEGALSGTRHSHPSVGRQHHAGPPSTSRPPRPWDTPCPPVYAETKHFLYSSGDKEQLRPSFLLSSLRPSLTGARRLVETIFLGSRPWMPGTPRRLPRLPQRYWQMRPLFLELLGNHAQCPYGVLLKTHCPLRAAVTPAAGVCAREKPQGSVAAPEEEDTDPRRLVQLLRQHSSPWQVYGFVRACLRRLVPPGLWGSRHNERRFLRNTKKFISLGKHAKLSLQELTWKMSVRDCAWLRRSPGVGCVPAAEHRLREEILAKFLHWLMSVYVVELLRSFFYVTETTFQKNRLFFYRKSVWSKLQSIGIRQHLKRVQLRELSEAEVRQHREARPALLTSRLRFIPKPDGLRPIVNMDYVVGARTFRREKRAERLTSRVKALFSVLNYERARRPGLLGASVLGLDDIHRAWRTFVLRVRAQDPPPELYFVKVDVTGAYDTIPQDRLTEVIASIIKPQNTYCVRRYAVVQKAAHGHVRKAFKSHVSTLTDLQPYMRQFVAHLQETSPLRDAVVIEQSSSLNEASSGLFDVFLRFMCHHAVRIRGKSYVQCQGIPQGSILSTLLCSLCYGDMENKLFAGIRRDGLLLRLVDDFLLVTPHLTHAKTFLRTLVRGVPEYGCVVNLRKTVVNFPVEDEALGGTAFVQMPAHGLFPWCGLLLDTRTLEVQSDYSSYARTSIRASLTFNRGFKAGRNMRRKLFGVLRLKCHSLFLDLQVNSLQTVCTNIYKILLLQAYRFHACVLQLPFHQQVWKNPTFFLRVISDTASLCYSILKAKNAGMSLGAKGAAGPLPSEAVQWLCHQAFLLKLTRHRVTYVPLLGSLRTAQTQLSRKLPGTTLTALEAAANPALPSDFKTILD

Turning to `Cc1cc2c3c([n+](C)c4ccccc4c3c1)-c1ccccc1N2C`, it took 1290 nM to inhibit growth in experiment [1] by half (GI50). This compound came in with a half-inhibitory concentration (IC50) in experiment [2] of 760 nM. In experiment [3], the SI is 1.7.

The compound `CCN1c2ccccc2-c2c3c1cc(C)cc3c1ccccc1[n+]2CC` registered a GI50 in experiment [1] of 1100 nM. In addition, in experiment [2], 2000 nM corresponded to half-maximal inhibition (IC50). In addition, the SI in experiment [3] was 0.5.

`Cc1ccc2c(c1)-c1c3c(cc(C)cc3c3cc(C)ccc3[n+]1C)N2C`: halving of growth in experiment [1] (GI50) required 410 nM. This compound had an IC50 in experiment [2] of 250 nM. Also, in experiment [3], the SI amounted to 1.8.

`c1ccc2c(c1)Nc1cccc3cc4[n+](c-2c13)CCC4`: in experiment [1], the GI50 was found to be 90 nM.

In the case of `Cc1cc2c3c([n+](C)c4ccc(F)cc4c3c1)-c1cc(F)ccc1N2C`, in experiment [1], the GI50 was 13200 nM. In experiment [2], this compound returned an IC50 of 330 nM. In experiment [3], this compound yielded an SI of 40.

For `Cc1cc2c3c([n+](C)c4ccc(Cl)cc4c3c1)-c1cc(Cl)ccc1N2C`, in experiment [1], the GI50 was determined as 4170 nM. Besides, in experiment [2], the IC50 turned out to be 250 nM. This compound also registered an SI in experiment [3] of 17.

With `CN1c2ccccc2-c2c3c1cccc3c1ccccc1[n+]2C`, inhibition in experiment [2] was half-maximal at 380 nM (IC50).
